For one data set, the target named is PDE8A1 (480–820) (Homo sapiens, UniProt O60658). Description: PDE8A inhibition, 3H-cAMP radiometric enzyme assay. Format: biochemical. Summed up: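 Recombinant PDE8A1 (480–820) was expressed in E. coli BL21 (DE3), denatured in guanidine, refolded, and purified on Ni-NTA, hydroxyapatite, Q-Sepharose and gel filtration. ³H-cAMP (~20,000 cpm/assay) was reacted in Tris-HCl 20 mmol/L pH 7.5, MnCl₂ 10 mmol/L and DTT 1 mmol/L at 25 °C for 15 min. Reactions were stopped with ZnSO₄ then Ba(OH)₂, and supernatant ³H-cAMP was scintillation-counted. IC50 came from nonlinear regression over ≥8 concentrations, with each test run ≥3 times.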
PDE8A1 (480–820), sequence (O60658 480-820): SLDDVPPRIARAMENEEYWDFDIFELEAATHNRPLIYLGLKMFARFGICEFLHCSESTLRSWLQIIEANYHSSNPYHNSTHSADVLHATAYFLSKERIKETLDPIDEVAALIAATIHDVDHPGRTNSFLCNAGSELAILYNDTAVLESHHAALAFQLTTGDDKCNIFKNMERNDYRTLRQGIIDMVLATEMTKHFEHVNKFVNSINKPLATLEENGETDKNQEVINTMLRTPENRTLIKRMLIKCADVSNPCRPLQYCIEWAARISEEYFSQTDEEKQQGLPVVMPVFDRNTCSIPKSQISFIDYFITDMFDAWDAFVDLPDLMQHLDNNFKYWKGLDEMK

A short description of data set [1]: Metabolic stability in rat liver microsomes. It counts as in vitro ADME.

This is an account of results in article PMC9293670 (Acta Pharmaceutica Sinica. B, 2022).

For `Nc1nc(Cl)nc2c1ncn2Cc1cc(O)cc(OCC(F)F)c1` [Compound 12], the IC50 against PDE8A1 (480–820) was determined as 193 ± 17 nM.

On to `Nc1nc(Cl)nc2c1ncn2Cc1cc(OCC(F)F)cc(OCC2CC2)c1` [Compound 19], for which half-maximal inhibition against PDE8A1 (480–820) (IC50) was put at 40 ± 1 nM.

In data set [1], `CC(C)c1cc(Cn2cnc3c(N)nc(Cl)nc32)cc(OCC(F)F)c1` [Compound 16] yielded a half-life of 6 min. On PDE8A1 (480–820), this compound came in with an IC50 of 4.6 ± 0.6 nM.

Consider `Nc1nc(Cl)nc2c1ncn2Cc1cc(OCc2ccccc2)cc(OCC(F)F)c1` [Compound 21], for which inhibition against PDE8A1 (480–820) was half-maximal at 597 ± 61 nM (IC50).

For the compound `COCCOc1cc(Cn2cnc3c(N)nc(Cl)nc32)cc(OCC(F)F)c1` [Compound 20], the IC50 at PDE8A1 (480–820) is 52 ± 5 nM.

As to `COc1cc(Cn2cnc3c(N)nc(Cl)nc32)cc(OCC(F)F)c1` [Compound 13], half-maximal inhibition at PDE8A1 (480–820) (IC50) required 591 ± 11 nM.

The compound `CC(C)Oc1cc(Cn2cnc3c(N)nc(Cl)nc32)cc(OCC(F)F)c1` [Compound 17] registered a half-life in data set [1] of 16 min. In addition, it took 5 ± 0.3 nM to reach half-maximal inhibition at PDE8A1 (480–820) (IC50).

As for `CCOc1cc(Cn2cnc3c(N)nc(Cl)nc32)cc(OCC(F)F)c1` [Compound 14], the IC50 at PDE8A1 (480–820) came out at 593 ± 69 nM.

In data set [1], `Nc1nc(Cl)nc2c1ncn2Cc1cc(OCC(F)F)cc(-c2cccnc2)c1` [Compound 23] gave a half-life of 39 min. Further, the IC50 on PDE8A1 (480–820) was 4.8 ± 0.3 nM.

Regarding `Nc1nc(Cl)nc2c1ncn2Cc1cc(OCC(F)F)cc(OC2CCC2)c1` [Compound 18], the IC50 on PDE8A1 (480–820) is 20 ± 2 nM.

In data set [1], `Nc1nc(Cl)nc2c1ncn2Cc1cc(OCC(F)F)cc(-c2ccncc2)c1` [Compound 22] came in with a half-life of 8 min. Besides, on PDE8A1 (480–820), it took 3.1 ± 0.2 nM to reach half-maximal inhibition (IC50).

On to `Nc1nc(Cl)nc2c1ncn2Cc1cc(F)cc(OCC(F)F)c1` [Compound 11], for which the IC50 against PDE8A1 (480–820) turned out to be 51 ± 3 nM.

On PDE8A1 (480–820), `Nc1nc(Cl)nc2c1ncn2Cc1cc(OCC(F)F)cc(-c2ccco2)c1` [Compound 25] yielded an IC50 of 13 ± 2 nM.

In general, IC50 refers to the concentration that gives 50% inhibition. A high value points to weaker potency. One may read the half-life as the time in which the quantity being followed falls by half.
